STAT3 act-1 – IL-6 driven STAT3 reporter potentiators, primary screen, U3A cells, luciferase, luminescence, MLSCN library; IL-6 STAT3-luciferase reporter; 100% = signal with IL-6 EC80 alone; activation (% of control), % at 5.6 µM; 190,000 tested, 0.91% active;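 active means activation above the screen-wide mean of compound activation plus 3 SD, cut at about 130% in these data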;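 further: 0% = background luminescence of wells with medium and substrate only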
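Material: STAT1-lacking human U3A cells, STAT3 luciferase reporter | Benchmarks: IL-6-only wells as 100% reference | Probe or stimulus: IL-6 (33 ng/mL) | Timing: Compound 1 h, then IL-6 6 h at 37 °C | Detection: Luminescence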
STAT3 inh – IL-6 driven STAT3 reporter inhibitors, primary screen, U3A cells, luciferase, luminescence, MLSCN library; inhibition, % at 5.5 µM; 190,000 tested, 0.89% active; IL-6 STAT3-luciferase reporter; host cell line lacks STAT1;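 active means inhibition above the mean inhibition across all screened compounds plus 3 SD, cut at about 44% in these data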;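 further: 0% = DMSO only wells and 100% = 100 µM nifuroxazide control wells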
APP 5'UTR act – activators of APP 5'UTR luciferase reporter, primary screen, SH-SY5Y cells; activation, % at 2 µM; SH-SY5Y APP 5'UTR luciferase reporter, luminescence; zero percent = DMSO vehicle wells; 190,000 tested, 1% active;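 active means activation above a set limit, based on mean plus 3 SD of controls, cut at about 140% in these data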
STAT1 act-1 – STAT1 signaling activators, primary screen, cell-based, HTS, luciferase reporter; activation (% of control), % at 5.5 µM; 200,000 tested, 2.6% active; NIH 3T3 STAT1-luciferase reporter, IFN-gamma, luminescence; 100% = IFN-gamma alone, no compound;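 active means activation above the screen-wide mean activation plus 3 SD, cut at about 130% in these data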;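 further: raw ratio to IFN-gamma control signal so 100% means no change and 0% no light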
NF-kB expr up – activators of NF-kB expression in neurons, primary screen, cell-based, HTS | AID 1239, 2008 | fold change at 12.5 µM | human neuronal cells, NF-kB reporter expression; active compounds read high | 190,000 tested, 1.6% active; in the data active means fold change above about 3.3
STAT1 inh – STAT1 signaling inhibitors, primary screen, cell-based, HTS, luciferase reporter. AID 920, 2007. inhibition, % at 5.5 µM. 200,000 tested, 0.35% active. NIH 3T3 STAT1-luciferase reporter, IFN-gamma, luminescence;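 active means inhibition above a set limit, the mean inhibition across all tested compounds plus 3 SD, cut at about 34% in these data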;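 further: 0% = IFN-gamma with DMSO and 100% = IFN-gamma with 300 µM nifuroxazide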
STAT3 act-2 – STAT3 reporter potentiators, retest of hits, confirmation, U3A cells, luciferase, luminescence | potentiation (% of control), % at 5.7 µM | AID 1267, 2008 | shares compounds with STAT3 act-1 | 1,200 tested, 64% active | IL-6 potentiation; U3A cells lack STAT1; 100 means same as IL-6 alone;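 active means percent activation of the STAT3 luciferase reporter above a set limit taken from the earlier primary screen, cut at about 130% in these data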;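 further: 0% = background signal of medium plus substrate and 100% = median of IL-6 with DMSO wells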
NFkB act STAT3ct – NF-kB reporter activators in human cells, counter-screen for STAT3 activator project; 1,200 tested, 11% active; shares compounds with STAT3 act-1; NF-kappaB reporter activation; activation (% of control), % at 5.7 µM; in the data active means activation above about 120%;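 further: reporter induced by TNF-alpha stimulation; 100% = median of stimulated DMSO wells and 0% = no signal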
STAT1 act-2 – STAT1 reporter activators, IFN-gamma induced, counter-screen for STAT3 activator project, cell-based, NIH 3T3, luciferase luminescence | activation (% of control), % at 5.7 µM | shares compounds with STAT3 act-1 | 1,200 tested, 13% active | NIH 3T3 STAT1-luciferase reporter;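 active means activation above the solvent-only control well mean plus 3 SD, set per screening run, cut at about 120% in these data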;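 further: 100% = IFN-gamma with DMSO median signal so 100% means no change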
Active calls of the source: *; / = no result shown. Only some compounds are listed: those with a hit (about 4.9% of all), similar ones and a draw of the others.

SMILES	STAT3 act-1	STAT3 inh	APP 5'UTR act	STAT1 act-1	NF-kB expr up	STAT1 inh	STAT3 act-2	NFkB act STAT3ct	STAT1 act-2
CCN(CC)S(=O)(=O)c1cc(NC(=O)C(CC(C)C)NC(N)=O)ccc1C (stereo not drawn)	97	5	-12	100	0.95	-1	/	/	/
COc1ccc(N=C2S/C(=C\c3cc(C)n(C)c3C)C(=O)N2C)cc1	99	3	-20	100	1	0	/	/	/
Cc1nn(CC2CC2)c(=O)n1-c1ccccc1	96	8	-10	94	1.3	6	/	/	/
CC(C)n1nnc2c(=O)oc3ccccc3c21	99	1	17	102	1.1	-3	/	/	/
O=C(CCCn1cnc([N+](=O)[O-])n1)Nc1cccc2ccccc12	138*	-35	-31	105	1.1	-6	128	102	106
O=C(O)CCC(=O)Nc1ccc(Sc2ccc([N+](=O)[O-])cc2)cc1	99	-2	-3	105	0.81	-6	/	/	/
CCCCNC(=O)c1cc2ccccc2s1	83	27	47	110	1.8	-11	/	/	/
COc1cc(S(=O)(=O)Nc2ccc3cn[nH]c3c2)ccc1Cl	121	-10	40	89	0.88	11	/	/	/
CN(CC(=O)Nc1nc2ccccc2s1)S(=O)(=O)c1ccc(Cl)cc1	156*	-60	1	106	0.97	-6	130	100	101
COc1ccc(N(CCC(=O)O)S(=O)(=O)c2ccc(C)cc2C)cc1	102	-2	8	104	1	-3	/	/	/
Cn1c(=O)c2c(nc(N3CCCC3)n2CC(O)CO)n(C)c1=O (stereo not drawn)	141*	-42	-7	105	1.1	-6	104	111	105
O=C(/C=C/c1ccc2c(c1)OCO2)c1ccc(F)cc1	100	-3	20	108	1.6	-8	/	/	/
Cc1ccc(SCC(=O)NC(=O)NCCC(C)C)c(C)c1	106	-7	12	99	1.5	2	/	/	/
Cn1cc2ccc(N)cc2n1	106	1	-13	99	1.3	-1	/	/	/
NNC(=O)c1ccc2ccccc2n1	144*	-38	24	98	1.2	1	141*	105	100
COc1cc(NCCC(=O)c2cccs2)c(OC)cc1Cl	99	8	-8	95	1.1	4	/	/	/
Nc1cc2c(cc1O)CCCC2	137*	-35	17	104	0.91	-7	183*	118	147*
COc1ccccc1C/C(N)=N/OC(=O)c1ccc2c(c1)OCO2	98	6	13	106	1.4	-7	/	/	/
O=C(Nc1ccc(-c2cn3ccsc3n2)cc1)C1CC1	84	23	83	111	3.2	-12	/	/	/
CSCC[C@H](NC(=O)OC(C)(C)C)c1nnc(SCc2ccc(F)cc2)o1	100	2	-13	104	0.76	-4	/	/	/
CCc1nnc(NC(=O)c2oc3cc(C)c(C)cc3c2C)s1	91	12	17	100	1.4	0	/	/	/
COCCNc1ccc(N2C(=O)CCCC2=O)cc1[N+](=O)[O-]	98	9	17	95	1.2	3	/	/	/
O=C(COC(=O)/C=C/c1ccccc1[N+](=O)[O-])NC1CC1	149*	-44	8	86	0.82	13	142*	100	83
O=[N+]([O-])c1cc2c(cc1C=Nc1ccccc1)OCO2	103	2	3	99	1.1	2	/	/	/
Cc1ccc(S(=O)(=O)CC(=O)Nc2nc(-c3ccccc3)cs2)cc1	107	-1	-8	110	1.3	-11	/	/	/
SMILES	STAT3 act-1	STAT3 inh	APP 5'UTR act	STAT1 act-1	NF-kB expr up	STAT1 inh	STAT3 act-2	NFkB act STAT3ct	STAT1 act-2
COc1ccc([N+](=O)[O-])cc1C1NN=C(c2ccccc2O)S1 (stereo not drawn)	151*	-52	12	95	1.3	5	142*	100	103
O=C(NC(=S)Nc1ccccc1N1CCCC1)c1cccc(F)c1	152*	-57	-1	93	1.2	6	154*	105	89
C=CCN(c1ccccc1C(=O)O)S(=O)(=O)/C=C/c1ccccc1	100	0	12	101	1.1	0	/	/	/
c1ccc(-c2cc3ccccc3nc2N2CCCC2)cc1	136*	-38	3	83	1	19	95	103	97
COC(=O)CCC(=O)NC(=S)Nc1sc(C)c(C)c1C(N)=O	139*	-47	-94	99	1.3	1	104	137*	106
COc1ccc(C(C)=O)c2c(O)cccc12	150*	-54	-5	100	0.93	1	148*	113	120
FC(F)(F)c1cccc(-c2ccc(-c3csnn3)o2)c1	84	23	12	108	1.4	-8	/	/	/
CC(=O)c1cc(C(=O)N2CCc3c([nH]c4ccccc34)C2C2CCCCC2)[nH]n1 (stereo not drawn)	157*	-56	3	98	1.2	0	155*	104	96
O=C(O)CCC(=O)Nc1ccc(N=Nc2ccccc2)cc1	99	2	0	109	1.2	-9	/	/	/
O=C(Nc1nccs1)c1ccc(S(=O)(=O)NCc2cccs2)cc1	80	31	7	93	0.95	8	/	/	/
CC(Oc1ccccc1)C(=O)Nc1ccccc1O (stereo not drawn)	137*	-36	-11	97	3	3	122	104	100
CN/N=C(\Cc1nc2ccccc2[nH]1)c1ccc([N+](=O)[O-])cc1	136*	-34	41	114	1.1	-16	166*	119	116
COC(=O)C(NC=O)C(O)(Cc1ccccc1)C(F)(F)F (stereo not drawn)	158*	-63	0	98	1.6	2	152*	106	101
O=Cc1cc2ccccc2nc1SCc1ccc(Cl)cc1	161*	-65	-3	111	2.8	-12	130	101	102
